In ChEMBL document CHEMBL3769358, “Arylboronic acids as dual-action FAAH and TRPV1 ligands” (Bioorg Med Chem Lett, 2016):

Experiments:
[1] = biological target: T1, Transient receptor potential cation channel subfamily V member 1 (Homo sapiens, UniProt Q8NER1); test: Agonist activity at recombinant human TRPV1 channel expressed in HEK293 cells assessed as increase in intracellular Ca2+ concentration by Fluo-4-AM dye based spectrofluorimetry relative to ionomycin; assay type: cell-based
Method in brief: (§1)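 HEK293 cells stably expressing human TRPV1, grown in MEM with non-essential amino acids, 10% FBS and 2 mM glutamine at 37 °C, 5% CO2. Cells loaded 1 h at room temperature with Fluo-4-AM (4 µM), washed into Tyrode's buffer pH 7.4, about 100,000 cells per stirred cuvette. Fluorescence (ex 488/em 516 nm) read at 25 °C. Efficacy normalised to 4 µM ionomycin, with wild-type HEK293 response subtracted when significant. EC50 from GraphPad; n = 4.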

[2] = biological target: T1, Transient receptor potential cation channel subfamily V member 1; test: Antagonist activity at recombinant human TRPV1 channel expressed in HEK293 cells assessed as inhibition of capsiacin-induced Ca2+ flux preincubated for 5 mins followed by capsiacin challenge by Fluo-4-AM dye based spectrofluorimetry; assay type: cell-based
Method in brief: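 Fluo-4-loaded HEK293 cells stably expressing human TRPV1, in Tyrode's buffer pH 7.4, read at 25 °C (ex 488/em 516 nm). Test compound added to the cuvette 5 min before 0.1 µM capsaicin. IC50 taken as half-maximal inhibition of capsaicin-induced [Ca2+]i rise, calculated in GraphPad; mean of n = 4.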

[3] = biological target: T2, Fatty-acid amide hydrolase 1 (Rattus norvegicus, UniProt P97612); test: Inhibition of rat brain FAAH assessed as hydrolysis of [14C]AEA to [14C]Ethanolamine incubated for 30 mins by scintillation counting method
T2 sequence (P97612 whole entry): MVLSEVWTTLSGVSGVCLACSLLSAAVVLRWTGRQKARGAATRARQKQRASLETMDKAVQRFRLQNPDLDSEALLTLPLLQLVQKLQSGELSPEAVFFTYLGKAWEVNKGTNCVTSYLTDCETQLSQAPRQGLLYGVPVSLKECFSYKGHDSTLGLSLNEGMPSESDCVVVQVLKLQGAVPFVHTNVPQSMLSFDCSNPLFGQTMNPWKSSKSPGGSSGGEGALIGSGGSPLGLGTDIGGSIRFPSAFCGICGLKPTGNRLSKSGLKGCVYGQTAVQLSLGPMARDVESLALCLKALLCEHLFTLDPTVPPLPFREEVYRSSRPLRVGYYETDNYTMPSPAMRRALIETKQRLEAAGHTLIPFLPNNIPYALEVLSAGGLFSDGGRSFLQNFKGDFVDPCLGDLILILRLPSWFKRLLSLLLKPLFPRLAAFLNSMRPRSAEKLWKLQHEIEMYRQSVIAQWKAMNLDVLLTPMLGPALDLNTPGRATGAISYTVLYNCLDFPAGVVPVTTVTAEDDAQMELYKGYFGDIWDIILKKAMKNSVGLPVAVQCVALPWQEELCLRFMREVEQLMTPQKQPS

[4] = biological target: T1, Transient receptor potential cation channel subfamily V member 1; test: Agonist activity at recombinant human TRPV1 channel expressed in HEK293 cells assessed as increase in intracellular Ca2+ concentration by Fluo-4-AM dye based spectrofluorimetry; assay type: cell-based; method in brief: as §1
[5] = biological target: T1, Transient receptor potential cation channel subfamily V member 1; test: Antagonist activity at recombinant human TRPV1 channel expressed in HEK293 cells assessed as inhibition of capsiacin-induced Ca2+ flux by Fluo-4 dye based spectrofluorimetry assay

T1 sequence (Q8NER1 whole entry): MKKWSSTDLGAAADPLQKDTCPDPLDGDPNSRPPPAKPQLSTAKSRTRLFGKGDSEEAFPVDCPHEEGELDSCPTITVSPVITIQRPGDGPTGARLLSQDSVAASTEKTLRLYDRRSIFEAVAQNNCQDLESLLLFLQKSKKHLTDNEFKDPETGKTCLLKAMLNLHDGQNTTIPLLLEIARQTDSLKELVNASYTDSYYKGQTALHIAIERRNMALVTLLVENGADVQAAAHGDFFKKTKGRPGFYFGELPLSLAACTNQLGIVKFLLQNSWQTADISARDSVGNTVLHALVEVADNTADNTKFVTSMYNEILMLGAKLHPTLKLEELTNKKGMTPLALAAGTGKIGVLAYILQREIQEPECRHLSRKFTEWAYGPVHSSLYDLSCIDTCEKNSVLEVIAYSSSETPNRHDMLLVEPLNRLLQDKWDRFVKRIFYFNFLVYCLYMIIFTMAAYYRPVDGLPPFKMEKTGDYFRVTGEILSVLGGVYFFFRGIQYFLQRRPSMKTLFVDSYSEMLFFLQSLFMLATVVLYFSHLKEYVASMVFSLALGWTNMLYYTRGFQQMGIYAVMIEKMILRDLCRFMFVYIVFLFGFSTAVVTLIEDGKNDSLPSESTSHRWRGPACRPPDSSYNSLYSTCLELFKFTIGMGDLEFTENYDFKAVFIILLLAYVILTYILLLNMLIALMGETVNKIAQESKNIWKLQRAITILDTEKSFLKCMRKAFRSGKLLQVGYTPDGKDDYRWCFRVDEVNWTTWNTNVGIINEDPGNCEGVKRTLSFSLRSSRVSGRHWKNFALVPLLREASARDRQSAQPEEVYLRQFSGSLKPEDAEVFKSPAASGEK

Compound	Efficacy [1] [%]	IC50 [2] [nM]	IC50 [3] [nM]	EC50 [4] [nM]	IC50 [5] [nM]
O=C(NCCCCc1ccccc1)c1ccc(B(O)O)cc1	< 10	> 10000	580	–	–
COc1cc(CNC(=O)CCCCCCCc2ccccc2)ccc1B(O)O	62.5	34	1770	51	–
CCCCC/C=C\C/C=C\C/C=C\C/C=C\CCCC(=O)NCCc1c[nH]c2ccc(O)cc12	< 10	–	–	–	–
CC(C)(C)c1ccc(NC(=O)NCc2ccc(B(O)O)cc2)cc1	< 10	4130	1990	–	–
OB(O)c1ccc(-c2ccccc2)cc1 [BIPHENYLBORONIC ACID]	< 10	> 10000	790	–	–
CCCCCCCC/C=C\CCCCCCCC(=O)NCc1ccc(B(O)O)cc1	42.2	47	> 10000	22	–
O=C(NCc1ccccc1)c1ccc(B(O)O)cc1	< 10	> 10000	2870	–	–
O=C(Cc1ccccc1)NCCCCCCCc1ccccc1	54.6	1210	> 10000	660	–
COc1cc(CNC(=O)Nc2ccc(C(C)(C)C)cc2)ccc1B(O)O	< 10	8110	4280	–	–
O=C(CCCCCc1ccccc1)NCc1ccc(B(O)O)cc1	41.1	2890	1080	1530	–
O=C(Cc1ccc(B(O)O)cc1)NCCCCCc1ccccc1	62.8	2530	630	2250	–
CCCCCCCCCc1ccc(B(O)O)cc1	< 10	> 10000	2920	–	–
CC(C)(C)c1ccc(NC(=O)Nc2ccc(B(O)O)cc2)cc1	< 10	1950	> 10000	–	–
CCCCCCCC/C=C\CCCCCCCC(=O)NCc1ccc(B(O)O)c(OC)c1	49.2	32	> 10000	20	–
O=C(Cc1ccc(B(O)O)cc1)NCCCCc1ccccc1	44.9	2190	1170	1990	–
O=C(Cc1ccc(B(O)O)cc1)NCc1ccccc1	< 10	> 10000	> 10000	–	–
O=C(CCCCCc1ccccc1)Nc1ccc(B(O)O)cc1	< 10	> 10000	570	–	–
O=C(Cc1ccc(B(O)O)cc1)NCc1ccc(-c2ccccc2)cc1	27.4	5530	280	310	–
COc1cccc(NC(=O)/C=C/c2ccc(Cl)cc2)c1	< 10	190	> 10000	–	270

Compound	Efficacy [1] [%]	IC50 [2] [nM]	IC50 [3] [nM]	EC50 [4] [nM]	IC50 [5] [nM]
O=C(Cc1ccc(B(O)O)cc1)NCCCCCCCc1ccccc1	52.5	370	250	370	–
O=C(/C=C/c1ccc(Cl)cc1)Nc1ccc(B(O)O)cc1	< 10	1390	560	–	–
COc1cc(CNC(=O)CCCCCc2ccccc2)ccc1B(O)O	59.3	1530	1320	1460	–
CC(C)(C)c1ccc(NC(=O)Cc2ccc(B(O)O)cc2)cc1	< 10	> 10000	> 10000	–	–
O=C(/C=C/c1ccc(Cl)cc1)NCc1ccc(B(O)O)cc1	< 10	> 10000	1510	–	–
O=C(NCCc1ccc(O)cc1)c1ccc(B(O)O)cc1	< 10	> 10000	> 10000	–	–
O=C(Nc1ccc(-c2ccccc2)cc1)c1ccc(B(O)O)cc1	12.5	> 10000	150	3970	–
CC(C)(C)c1ccc(C(=O)Nc2ccc(B(O)O)cc2)cc1	39.3	780	> 10000	520	–
CC(C)(C)c1ccc(NC(=O)c2ccc(B(O)O)cc2)cc1	< 10	750	5500	–	–
O=C(NCc1ccc(-c2ccccc2)cc1)c1ccc(B(O)O)cc1	< 10	> 10000	1860	–	–
O=C(/C=C/c1ccc(Cl)cc1)Nc1cccc(B(O)O)c1	< 10	41	> 10000	–	–
O=C(CCCCCCCc1ccccc1)Nc1ccc(B(O)O)cc1	< 10	> 10000	390	–	–
O=C(NCCCCCc1ccccc1)c1ccc(B(O)O)cc1	< 10	> 10000	180	–	–
O=C(Cc1ccc(-c2ccccc2)cc1)Nc1ccc(B(O)O)cc1	< 10	> 10000	> 10000	–	–
O=C(Oc1ccc(C(F)(F)F)cc1)N1CCN(c2ncccc2C(F)(F)F)CC1	< 10	–	–	–	–
O=C(CCCCCCCc1ccccc1)NCc1ccc(B(O)O)cc1	54.7	500	470	1000	–
O=C(Cc1ccc(O)cc1)NCCCCCCCc1ccccc1	64.7	260	–	170	–
O=C(NCc1ccc(B(O)O)cc1)c1ccc(-c2ccccc2)cc1	22	7110	330	4230	–
O=C(CCc1ccccc1)NCc1ccc(B(O)O)cc1	60.2	230	> 10000	320	–
